# Hits are enriched below; roughly 2.9% of the tested compounds scored in any of these assays.
# SIRT5 inh: blocks human SIRT5 desuccinylation of peptide; Q9NXA8; Purified SirT5, succinyl-peptide AMC, trypsin-coupled fluorescence; inhibition, % at 15 µM; 330,000 compounds, 1.1% hits; in the data active means inhibition above about 15%
# Target sequence (Q9NXA8 whole entry, looked up): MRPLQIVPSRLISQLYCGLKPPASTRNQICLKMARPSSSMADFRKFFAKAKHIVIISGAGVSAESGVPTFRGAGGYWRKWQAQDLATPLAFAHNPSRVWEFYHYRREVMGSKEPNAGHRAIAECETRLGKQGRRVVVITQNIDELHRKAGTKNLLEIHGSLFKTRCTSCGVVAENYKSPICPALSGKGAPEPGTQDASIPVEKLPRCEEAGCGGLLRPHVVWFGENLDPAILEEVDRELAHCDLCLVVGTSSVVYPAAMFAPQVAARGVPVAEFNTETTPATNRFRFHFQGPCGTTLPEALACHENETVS
# CAL PDZ FP-1: inhibitors of human CAL PDZ peptide binding; inhibition, % at 24.9 µM; AID 602252; 300,000 compounds, 0.92% hits; purified CAL PDZ, TMR-peptide fluorescence polarization, 1 h;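 active means mean inhibition of at least 30% with at least half of replicates also reaching 30%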;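 further: 0% = DMSO neutral control and 100% = excess unlabeled competitor peptide PRC23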
# CAL PDZ FP-2: human CAL PDZ-peptide interaction inhibition; Q9HD26; purified CAL PDZ, TMR-peptide fluorescence polarization, 1 h; inhibition, % at 20 µM; 330,000 compounds, 0.02% hits;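 active means highest replicate inhibition of at least 40%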;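 further: plate controls were DMSO neutral control wells for no effect and unlabeled competitor peptide control wells for full effect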
#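 Material – purified CerCALP PDZ construct · Detection – FP readout, S and P plane fluorescence · Measure – percent inhibition from loss of millipolarization · Controls – unlabelled peptide for full inhibition, DMSO wells as neutral · Probe or stimulus – TMR-labelled reporter peptide T*-PRC34 bound in PDZ groove · Times – 1 h at RT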
# S100A4 inh HTS: inhibitors of human S100A4 binding to myosin IIA peptide. 360,000 compounds, 0.14% hits. AID 652163. inhibition, % at 10.7 µM. P26447. S100A4/TAMRA-MyoIIA peptide fluorescence polarization;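 active means mean inhibition of at least 70% across replicates, with every replicate also reaching that level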
# Target sequence (P26447 whole entry, looked up): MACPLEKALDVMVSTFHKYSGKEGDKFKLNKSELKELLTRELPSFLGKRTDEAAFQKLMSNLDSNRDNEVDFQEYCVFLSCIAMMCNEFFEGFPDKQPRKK
#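 incubation = readout 5 min after mixing, signal stable up to 60 min | system = S100A4 monomer protein | buffer or medium = HEPES pH 7.2 with CaCl2, KCl, NaCl, DTT, Triton | benchmarks = neutral control DMSO, positive control TFP | also added = fluorescent myosin IIA peptide, 5 nM | compound dosing = one concentration per compound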
# ERAP1 HTS inh: blocks human ERAP1 aminopeptidase activity; Q9NZ08; recombinant ERAP1, Leu-AMC fluorescence, 60 min; inhibition, % at 10.7 µM; 340,000 compounds, 0.15% hits;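 active means mean replicate inhibition of at least 30%, or all replicates individually reaching that 30% level; inactive means mean below 30% and not every replicate reaching it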;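 further: 0% = neutral control wells and 100% = L-leucinethiol positive control wells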
# DENV2 CPE: inhibitors of DENV2 cytopathic effect; DENV2-infected cells, cytopathic effect rescue, plate reader; CPE inhibition, % at 9.99 µM; 350,000 compounds, 1.7% hits; in the data active means CPE inhibition above about 20%, passing the limit was not always enough; tested in BHK-21 cells;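 further: 0% = median of neutral control wells and 100% = median of positive control wells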
# * = called active by the depositor; / = no result given.
SMILES,SIRT5 inh,CAL PDZ FP-1,CAL PDZ FP-2,S100A4 inh HTS,ERAP1 HTS inh,DENV2 CPE
CCCC#Cc1ccc2c(c1)O[C@H](CN(C)C(=O)c1ccccc1F)[C@H](C)CN([C@@H](C)CO)S2(=O)=O,19*,/,/,10,2,7
COc1ccc(CN(C)C[C@H]2OCCCC[C@H](C)Oc3ccc(NC(=O)CCC(F)(F)F)cc3C(=O)N([C@H](C)CO)C[C@@H]2C)cc1,-1,/,/,-13,2,29*
CC(C)NC(=O)Nc1ccc2c(c1)C(=O)N([C@H](C)CO)C[C@@H](C)[C@H](CN(C)C(=O)Nc1ccc(F)cc1)OCCCC[C@@H](C)O2,1,/,/,-3,1,-6
C[C@H](CO)N1C[C@H](C)[C@@H](CN(C)Cc2ccc(Oc3ccccc3)cc2)Oc2ccc(NC(=O)Nc3cccc4ccccc34)cc2C1=O,8,/,/,3,-3,20
CCOC(=O)C1=C(C)NC(C)=C(C(=O)OCC)C1C,4,-1,-2,-5,34*,-7
C[C@@H]1CN([C@H](C)CO)C(=O)Cc2cc(NC(=O)C3CCCCC3)ccc2O[C@@H]1CN(C)C(=O)NC1CCCCC1,-2,/,/,10,-2,-2
O=C(C[C@H]1CC[C@H](NC(=O)C2CCC2)[C@H](CO)O1)NC1CCC1,-2,/,/,-4,-2,3
CN(C)C(=O)c1cccc(-c2ccc3c(c2)[C@@H]2[C@@H](CCN2C(=O)C2CCCCC2)[C@@H](CO)N3)c1,/,/,/,/,/,-25
CO[C@@H]1CN(C)C(=O)c2cc(NS(=O)(=O)c3ccccc3)ccc2OC[C@@H](C)N(Cc2cccnc2)C[C@H]1C,2,/,/,13,2,1
CN(C)CC(=O)N1CC2(C1)[C@@H](c1ccccc1)[C@@H](CO)N2C(=O)C1CCCCC1,1,/,/,3,0,1
COc1cc(/C=N/NC(=O)COc2ccccc2[N+](=O)[O-])ccc1OC(=O)c1ccco1,1,-2,-1,41,-3,27*
N#C[C@@H]1[C@H](c2ccccc2C2=CCCCC2)[C@H](CO)N1C(=O)NC1CCCC1,0,/,/,131*,1,-7
CCCCCCN1CCN(C2CN(Cc3ccc(F)cc3)S(=O)(=O)C2)CC1 (centres undefined),-2,/,/,-3,-4,31*
Cc1ccc(NC(=S)NNc2ccc([N+](=O)[O-])cc2S(=O)(=O)Nc2ccccc2C(=O)O)cc1C,/,0,-1,/,/,/
CS(=O)(=O)N1[C@H](CO)[C@H](c2ccccc2-c2ccc(F)cc2)[C@@H]1C#N,-3,/,/,53,2,-2
CCc1c(-c2ccccc2F)ncn1Cc1cccc(-c2ccccc2)c1,-3,/,/,-3,-3,59*
O=C(C1CCCCC1)N1CC2(C1)[C@H](c1ccccc1)[C@@H](CO)N2C(=O)NC1CCCC1,-6,/,/,6,3,-2
Cc1noc(C)c1COc1ccc(C(=O)OC(C)C(=O)Nc2ccc(S(=O)(=O)N3CCOCC3)cc2)cc1 (centres undefined),-4,54*,-1,-3,-4,3
O=C1O[C@@H](c2ccccc2)[C@@H](c2ccccc2)N2[C@@H](c3ccccc3OCCO)[C@]3(C(=O)Nc4ccc(C#CC5=CCCCC5)cc43)[C@@H](C(=O)N3CCN(c4ncccn4)CC3)[C@H]12,17*,/,/,-25,-1,8
C[C@@H]1CN([C@@H](C)CO)C(=O)c2cc(NC(=O)CCCN(C)C)ccc2O[C@H]1CN(C)C(=O)Nc1ccc(F)cc1,-3,/,/,-2,0,-2
CN1CCCCN2[C@H](CO)[C@H](c3ccc(C4=CCCC4)cc3)[C@H]2C1,-5,/,/,11,0,29*
O=C(N[C@H]1CC[C@H](CCn2cc(-c3cccnc3)nn2)O[C@@H]1CO)c1ccccc1F,-5,/,/,-3,-1,1
O=C(Nc1cc(F)ccc1F)N1CC(=O)N2[C@H](C1)[C@@H](c1ccc(C#CC3CCCCC3)cc1)[C@@H]2CO,20*,/,/,4,-2,-1
COC(=O)C[C@H]1CC[C@H]2[C@@H](COC[C@@H](O)CN2S(=O)(=O)c2ccccc2C)O1,-1,/,/,-5,-2,13
COc1ccc(Br)cc1CN(C)C(=O)C1=CC=CN2CCS(=O)(=O)N=C12,-3,14,0,10,-3,4
CCCc1cn(CC[C@H]2CC[C@H](NC(=O)Nc3ccccc3F)[C@@H](CO)O2)nn1,2,/,/,44,0,2
Cn1nc(C(C)(C)C)cc1N1C(=O)CCC1(C)C(=O)Nc1ccc2c(c1)OCCO2 (centres undefined),-2,/,/,-8,10,24*
